Results collected from several papers.
Each line is one published result; the experiments were not run side by side.

For `Cc1c(C(=O)NN2CCCCC2)nc(-c2ccc(Cl)cc2Cl)n1-c1ccc(OS(=O)(=O)CCC(C)C)cc1`, the logD was 5.3 (shake flask; aqueous buffer; pH 7.4).
For `CNC(=O)[C@H](Cc1c[nH]cn1)NC(=O)CN(CC(=O)O)Cc1ccccc1`, the logD was -2.29 (shake flask; PBS; 2 h; pH 7.4).
For `CN1CCN(c2ccc3nc(-c4ccc5nc(-c6ccc(OCCCC(=O)Nc7ccc(CC(CN(CCN(CC(=O)O)CC(=O)O)CC(=O)O)N(CC(=O)O)CC(=O)O)cc7)cc6)[nH]c5c4)[nH]c3c2)CC1` (stereo not shown), the logD was -0.5 (shake flask; PBS; pH 7.4).
`CC(C)CN(C[C@@H](O)[C@H](Cc1ccccc1)NC(=O)O[C@H]1CO[C@H]2OCC[C@H]21)S(=O)(=O)c1ccc(N)cc1` has a logD of 2.8 (shake flask; PBS; pH 5).
For `O=C(O)C1=Cc2cc3ccc(cc4nc(cc5c(-c6ccccc6)c(C(=O)O)c(c(C(=O)O)c1n2)n5C(=O)O)C=C4)[nH]3`, the logD was 0.0277 (shake flask; aqueous buffer; pH 9).
For `COc1ccc2cc(CCC[18F])ccc2c1`, the logD was 2.46 (shake flask; aqueous buffer; pH 7.4).
`CC(C)Cc1ccc(C(C)C(=O)O)cc1` (stereo not shown) has a logD of 0.94 (shake flask; aqueous buffer; pH 7.5).
The logD of `C[C@]1(C(=O)O)CSC(c2ccc(OCCCC(=O)O)cc2O)=N1` is reported as -2.21 (shake flask; aqueous buffer; pH 7.4).
`Cc1c(C(=O)N[C@@H]2CCCC[C@@H]2O)nc(-c2ccc(Cl)cc2Cl)n1-c1ccc(OS(=O)(=O)CCC(F)(F)F)cc1` (single isomer, unassigned) gave a logD of over 4.3 (shake flask; aqueous buffer; pH 7.4).
`CCOCc1nc2c(N)nc3ccccc3c2n1CC(C)(C)O` has a logD of 1.14 (shake flask; PBS; pH 7.4).
The logD of `C[C@]1(C(=O)O)CSC(c2ccc(OCC(=O)O)cc2O)=N1` is reported as -1.98 (shake flask; aqueous buffer; pH 7.4).
With `CCC1=C(C)C2=NC1=Cc1c(C)c(CC)c3[n]1[Fe][n]1c(c(C)c(CCC(=O)O)c1=CC1=NC(=C3)C(C)=C1CCC(=O)O)=C2` the logD was 0.552 (shake flask; aqueous buffer; pH 9).
With `C[C@]1(C(=O)O)CSC(c2ccc(OCCCCCC(=O)O)cc2O)=N1` the logD was -1.9 (shake flask; aqueous buffer; pH 7.4).
The logD of `Cc1c(C(=O)Nc2ccc(C(F)(F)F)nc2)nc(-c2ccc(Cl)cc2Cl)n1-c1ccc(OS(=O)(=O)CCC(F)(F)F)cc1` is reported as over 4.9 (shake flask; aqueous buffer; pH 7.4).
With `COC(=O)CN(CCCc1ccccc1)CC(=O)N[C@@H](Cc1c[nH]cn1)c1nc(C)no1` the logD was 1.52 (shake flask; PBS; 2 h; pH 7.4).
For `CCCS(=O)(=O)Oc1ccc(-n2c(-c3ccc(Cl)cc3Cl)nc(C(=O)NN3CCCCC3)c2C)cc1`, the logD was 4.6 (shake flask; aqueous buffer; pH 7.4).
For `COc1ccn2c(Nc3ccccc3F)c(-c3ccncn3)nc2c1`, the logD was 2.5 (pH 7.4).
`CNC(=O)[C@H](Cc1c[nH]cn1)NC(=O)CN(CCCc1ccccc1)CC(=O)OC` has a logD of 1.07 (shake flask; PBS; 2 h; pH 7.4).
With `CN1CCN(c2ccc3nc(-c4ccc5nc(-c6ccc(OCCCCNC(=O)[C@H](N)CS)cc6)[nH]c5c4)[nH]c3c2)CC1` the logD was 2 (shake flask; PBS; pH 7.4).
`Cc1c(C(=O)N[C@H]2CCC[C@H](O)C2)nc(-c2ccc(Cl)cc2Cl)n1-c1ccc(OS(=O)(=O)CCC(F)(F)F)cc1` (relative stereo) has a logD of 4.6 (shake flask; aqueous buffer; pH 7.4).
`CCCCc1nc2c(N)nc3ccccc3c2n1Cc1ccc(CN)cc1` gave a logD of 0.42 (shake flask; PBS; pH 7.4).
The logD of `CCCc1cc2c(N3CCn4c(nnc4C(F)(F)F)C3)nc(OCC[18F])nc2s1` is reported as 2.06 (shake flask; aqueous buffer; pH 7.4).
`Cc1c(C(=O)N[C@@H]2CCCC[C@@H]2N(C)C)nc(-c2ccc(Cl)cc2Cl)n1-c1ccc(OS(=O)(=O)CCC(F)(F)F)cc1` (relative stereo) has a logD of 3.8 (shake flask; aqueous buffer; pH 7.4).
For `O=C(O)CN(CCCc1ccccc1)CC(=O)N[C@@H](Cc1c[nH]cn1)C(=O)NCc1ccccc1`, the logD was -0.58 (shake flask; PBS; 2 h; pH 7.4).
With `Cc1c(C(=O)NN2CCCCC2)nc(-c2ccc(Cl)cc2Cl)n1-c1ccc(OCCC(F)(F)F)cc1` the logD was 5.4 (shake flask; aqueous buffer; pH 7.4).
For `N#CCc1ccccc1C#Cc1ccc(CCC(=O)O)c(F)c1`, the logD was 1.41 (shake flask; PBS; pH 7.4).
The logD of `Cc1c(C(=O)NN2CCCCC2)nc(-c2ccc(Cl)cc2Cl)n1-c1ccc(OS(=O)(=O)CCC(F)(F)F)cc1` is reported as 4.9 (shake flask; aqueous buffer; pH 7.4).
`Cc1noc([C@H](Cc2c[nH]cn2)NC(=O)CN(CCCc2ccccc2)CC(=O)O)n1` has a logD of -0.84 (shake flask; PBS; 2 h; pH 7.4).
